Key:
Format in all cases: functional
MDA-MB-468 = assay: Cytotoxicity against human MDA-MB-468 cells assessed as growth inhibition at 10 uM after 48 hrs by SRB assay; conditions: MDA-MB-468, 48 h, read-out: GI
Summary of the method: (§1)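 Single-dose screen at 10µM across the sixty-cell-line panel. Percentage growth is derived from SRB-stain OD taken just before compound exposure, after 48 hrs exposure, and in vehicle-treated controls. Negative values indicate cytotoxicity.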

TK-10 = assay: Cytotoxicity against human TK10 cells assessed as growth inhibition at 10 uM after 48 hrs by SRB assay; conditions: TK-10, 48 h, read-out: GI; summary of the method: as §1
A498 = assay: Cytotoxicity against human A498 cells assessed as growth inhibition at 10 uM after 48 hrs by SRB assay; conditions: A498, 48 h, read-out: GI; summary of the method: as §1
[1] = Cytotoxicity against human OVCAR5 cells assessed as growth inhibition at 10 uM after 48 hrs by SRB assay; conditions: OVCAR-5, 48 h, read-out: GI; summary of the method: as §1
NCI-H226 = assay: Cytotoxicity against human NCI-H226 cells assessed as growth inhibition at 10 uM after 48 hrs by SRB assay; conditions: NCI-H226, 48 h, read-out: GI; summary of the method: as §1

Row | Compound | inhibition of growth at 10 µM (MDA-MB-468) [%] | inhibition of growth at 10 µM (TK-10) [%] | inhibition of growth at 10 µM (A498) [%] | inhibition of growth at 10 µM [1] [%] | inhibition of growth at 10 µM (NCI-H226) [%]
1 | COC(=O)c1ccc2c(c1)c(C=C1C(=O)N(C)C(=O)N(C)C1=O)cn2Cc1ccc(S(=O)(=O)c2ccccc2)cc1 | 88 | 100 | 83 | 108 | 98
2 | CN1C(=O)C(=Cc2cn(Cc3ccccc3Br)c3ccccc23)C(=O)N(C)C1=O | 56 | 105 | 74 | 75 | -32
3 | CN1C(=O)C(=Cc2cn(Cc3ccc(C#N)cc3)c3ccccc23)C(=O)N(C)C1=O | -71 | 62 | 68 | 6 | -72

Source: ChEMBL document CHEMBL3102840, “Synthesis and anti-proliferative activity of aromatic substituted 5-((1-benzyl-1H-indol-3-yl)methylene)-1,3-dimethylpyrimidine-2,4,6(1H,3H,5H)-trione analogs against human tumor cell lines” (2014)
